ChEMBL document CHEMBL1152475, “Investigation of the antioxidant properties of some new 4-hydroxycoumarin derivatives” (Eur J Med Chem, 2009)
Active and inactive are the calls of the source. The rule behind the calls is not given here.

Experiments:
[1] = Antioxidant activity assessed as luminol-dependent chemiluminescence at 100 uM relative to control; assay type: functional
Summary of the method: (§1)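 Chemiluminescence run in 1 ml PBS with 0.1 mM luminol and 0.06 mM NaOCl to generate ClO⁻. Compound at several concentrations up to 10^-4 mol/L, or buffer for controls. CL recorded every 50 ms after NaOCl addition in flash mode. Scavenger index (CL-SI) expressed relative to the buffer control, set at 100%.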

[2] = Antioxidant activity assessed as decrease in luminol-dependent chemiluminescence's scavenger index; assay type: functional; summary of the method: as §1
[3] = Antioxidant activity assessed as luminol-dependent chemiluminescence at 1 uM; assay type: functional; summary of the method: as §1
HUVEC = experiment: Cytoprotective activity against linoleic acid hydroperoxide-induced toxicity in HUVEC cells after 3 hrs; assay type: functional, cell-based; conditions: Homo sapiens
HL-60 = experiment: Cytotoxicity against human HL60 cells; assay type: functional, cell-based
EJ = experiment: Cytotoxicity against human EJ cells; assay type: functional, cell-based

Structure (SMILES): CCOC(=O)C(C(C)=O)C(c1cc(OC)c(OC)c(OC)c1)c1c(O)c2ccccc2oc1=O (stereo not given)
- Activity [1]: Active
- Activity [2]: Dose-dependent effect

Structure (SMILES): CCOC(=O)C(C(C)=O)C(c1ccc(C(=O)O)cc1)c1c(O)c2ccccc2oc1=O (stereo not given)
- Activity [1]: Active

Structure (SMILES): CCOC(=O)C(C(C)=O)C(c1ccc(O)cc1)c1c(O)c2ccccc2oc1=O (stereo not given)
- Activity [1]: Active
- Activity [3]: Active

Structure (SMILES): O=c1ccc2cc(O)c(O)cc2o1
- Activity (HUVEC): Active

Structure (SMILES): CCOC(=O)C(C(C)=O)C(c1cccc([N+](=O)[O-])c1)c1c(O)c2ccccc2oc1=O (stereo not given)
- Activity [1]: 7%
- Activity (HL-60): Active
- Activity (EJ): Active
- Activity [2]: Dose-dependent effect
